Measured values taken from ChEMBL document CHEMBL1122179, “1-(alkylamino)isochromans: hypotensives with peripheral and central activities” (J Med Chem, 1982).
Values belong to the compound of their own block, whether it stands above or below them.

What was measured:
Rattus norvegicus [1] = test: Delta BP refers to oral hypotensive activity of compound which is evaluated at 4 hr and 24 hr in restrained, normotensive conscious rats at a dose of 50 mg/kg; -17/-9; format: functional
In short: (§1)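 Female Sprague-Dawley rats, normotensive, restrained in a towel. Blood pressure was read directly via chronic indwelling aortic cannulas exteriorized at the nape, before and 4 and 24 h after an oral dose suspended in carboxymethylcellulose (10 mL/kg). Values from two animals were averaged at each time; a mean change of at least 5 mmHg was taken as significant (p < 0.05).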

Rattus norvegicus [2] = test: Delta BP refers to oral hypotensive activity of compound which is evaluated at 4 hr and 24 hr in restrained, normotensive conscious rats at a dose of 50 mg/kg; -13/-10; format: functional; in short: as §1
Rattus norvegicus [3] = test: Delta BP refers to oral hypotensive activity of compound which is evaluated at 4 hr and 24 hr in restrained, normotensive conscious rats at a dose of 50 mg/kg; -24/-5; format: functional; in short: as §1
[4] = biological target: T1, Adrenergic receptor alpha-2 (Rattus norvegicus, UniProt P22086+P19328+P22909); test: Compound was tested for the inhibition of [3H]clonidine binding Alpha-2 adrenergic receptor of crude rat brain membrane
T1 sequence (P22086 whole entry): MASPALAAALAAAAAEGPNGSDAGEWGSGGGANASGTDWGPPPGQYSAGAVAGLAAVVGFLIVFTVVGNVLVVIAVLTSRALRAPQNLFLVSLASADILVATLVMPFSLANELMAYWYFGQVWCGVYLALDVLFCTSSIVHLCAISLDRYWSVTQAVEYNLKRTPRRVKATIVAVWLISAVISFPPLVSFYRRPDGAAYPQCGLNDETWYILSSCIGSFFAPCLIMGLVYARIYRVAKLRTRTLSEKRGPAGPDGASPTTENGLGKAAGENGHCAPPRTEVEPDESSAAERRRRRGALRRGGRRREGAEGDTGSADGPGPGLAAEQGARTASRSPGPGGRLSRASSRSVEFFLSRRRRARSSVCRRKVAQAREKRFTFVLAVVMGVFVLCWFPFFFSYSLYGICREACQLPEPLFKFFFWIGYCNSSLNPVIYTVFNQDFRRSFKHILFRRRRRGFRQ
T1 sequence (P19328 whole entry): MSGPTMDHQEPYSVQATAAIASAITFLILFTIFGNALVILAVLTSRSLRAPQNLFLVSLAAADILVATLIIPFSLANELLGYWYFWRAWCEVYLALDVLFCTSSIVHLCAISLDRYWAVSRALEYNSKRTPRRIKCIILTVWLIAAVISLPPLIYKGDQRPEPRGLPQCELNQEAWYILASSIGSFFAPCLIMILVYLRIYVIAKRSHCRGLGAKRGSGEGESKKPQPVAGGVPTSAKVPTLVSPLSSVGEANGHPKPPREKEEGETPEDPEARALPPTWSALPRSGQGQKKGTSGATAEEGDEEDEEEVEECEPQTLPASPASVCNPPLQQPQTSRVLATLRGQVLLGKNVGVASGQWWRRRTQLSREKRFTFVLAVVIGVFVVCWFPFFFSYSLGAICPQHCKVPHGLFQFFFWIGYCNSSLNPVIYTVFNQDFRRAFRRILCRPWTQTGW
T1 sequence (P22909 whole entry): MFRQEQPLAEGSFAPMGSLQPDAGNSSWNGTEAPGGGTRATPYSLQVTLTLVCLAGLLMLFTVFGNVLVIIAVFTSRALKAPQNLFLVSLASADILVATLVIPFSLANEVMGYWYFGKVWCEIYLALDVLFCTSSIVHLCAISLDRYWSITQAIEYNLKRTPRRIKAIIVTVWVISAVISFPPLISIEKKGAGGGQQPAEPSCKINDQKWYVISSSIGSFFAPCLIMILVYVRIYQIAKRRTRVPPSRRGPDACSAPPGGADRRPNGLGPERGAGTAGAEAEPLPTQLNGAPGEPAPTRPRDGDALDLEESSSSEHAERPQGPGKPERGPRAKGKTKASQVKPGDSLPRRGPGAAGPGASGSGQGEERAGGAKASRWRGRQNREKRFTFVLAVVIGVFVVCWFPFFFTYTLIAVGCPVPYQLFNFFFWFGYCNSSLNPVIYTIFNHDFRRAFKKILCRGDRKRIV

[5] = biological target: T2, Adrenergic receptor alpha-1 (Rattus norvegicus, UniProt P15823+P23944+P43140); test: Compound was tested for the inhibition of [3H]prazosin binding […] adrenergic receptor of crude rat brain membrane.
T2 sequence (P15823 whole entry): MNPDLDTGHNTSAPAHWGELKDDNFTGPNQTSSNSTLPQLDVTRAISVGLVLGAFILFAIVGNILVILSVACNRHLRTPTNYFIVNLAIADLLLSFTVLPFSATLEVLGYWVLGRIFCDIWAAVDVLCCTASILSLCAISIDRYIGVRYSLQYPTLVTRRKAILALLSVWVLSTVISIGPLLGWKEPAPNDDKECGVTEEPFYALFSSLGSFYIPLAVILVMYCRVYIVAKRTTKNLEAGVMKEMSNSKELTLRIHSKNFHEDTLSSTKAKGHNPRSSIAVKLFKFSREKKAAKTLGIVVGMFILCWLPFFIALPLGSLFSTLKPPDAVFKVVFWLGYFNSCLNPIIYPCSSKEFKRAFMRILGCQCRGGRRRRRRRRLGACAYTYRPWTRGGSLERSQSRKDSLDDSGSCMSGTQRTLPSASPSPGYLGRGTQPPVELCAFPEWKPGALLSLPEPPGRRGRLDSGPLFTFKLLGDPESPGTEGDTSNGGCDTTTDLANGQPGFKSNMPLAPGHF
T2 sequence (P23944 whole entry): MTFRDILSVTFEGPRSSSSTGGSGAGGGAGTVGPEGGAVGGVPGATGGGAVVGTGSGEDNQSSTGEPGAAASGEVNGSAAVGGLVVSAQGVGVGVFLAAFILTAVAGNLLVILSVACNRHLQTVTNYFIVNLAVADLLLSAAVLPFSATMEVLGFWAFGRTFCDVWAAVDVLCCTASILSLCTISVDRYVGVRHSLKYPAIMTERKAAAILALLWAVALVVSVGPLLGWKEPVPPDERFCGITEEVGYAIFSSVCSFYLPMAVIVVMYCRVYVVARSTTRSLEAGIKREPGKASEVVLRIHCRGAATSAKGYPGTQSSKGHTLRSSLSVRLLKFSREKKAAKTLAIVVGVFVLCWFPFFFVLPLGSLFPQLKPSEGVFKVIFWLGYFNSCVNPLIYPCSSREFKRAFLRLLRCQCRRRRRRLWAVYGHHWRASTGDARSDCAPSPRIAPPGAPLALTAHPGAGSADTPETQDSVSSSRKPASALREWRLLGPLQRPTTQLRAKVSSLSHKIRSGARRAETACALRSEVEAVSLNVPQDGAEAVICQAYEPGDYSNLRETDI
T2 sequence (P43140 whole entry): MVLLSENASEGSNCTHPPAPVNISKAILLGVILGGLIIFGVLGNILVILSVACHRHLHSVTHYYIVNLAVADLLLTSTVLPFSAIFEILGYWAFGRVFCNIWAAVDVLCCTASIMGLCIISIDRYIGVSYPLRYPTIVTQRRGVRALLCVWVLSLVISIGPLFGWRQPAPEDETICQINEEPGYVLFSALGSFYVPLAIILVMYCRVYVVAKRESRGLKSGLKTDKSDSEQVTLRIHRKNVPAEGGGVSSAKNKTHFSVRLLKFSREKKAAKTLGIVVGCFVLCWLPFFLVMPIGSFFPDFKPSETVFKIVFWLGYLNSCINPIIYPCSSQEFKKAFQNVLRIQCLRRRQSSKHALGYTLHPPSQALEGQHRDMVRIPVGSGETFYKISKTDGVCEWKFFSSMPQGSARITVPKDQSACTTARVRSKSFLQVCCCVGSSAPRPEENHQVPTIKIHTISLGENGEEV

Rattus norvegicus [6] = test: Delta BP refers to oral hypotensive activity of compound which is evaluated at 4 hr and 24 hr in restrained, normotensive conscious rats at a dose of 50 mg/kg; 1/0; format: functional; in short: as §1
Rattus norvegicus [7] = test: Delta BP refers to oral hypotensive activity of compound which is evaluated at 4 hr and 24 hr in restrained, normotensive conscious rats at a dose of 50 mg/kg; -17/-20; format: functional; in short: as §1
Rattus norvegicus [8] = test: Delta BP refers to oral hypotensive activity of compound which is evaluated at 4 hr and 24 hr in restrained, normotensive conscious rats at a dose of 50 mg/kg; -19/-19; format: functional; in short: as §1
Rattus norvegicus [9] = test: Delta BP refers to oral hypotensive activity of compound which is evaluated at 4 hr and 24 hr in restrained, normotensive conscious rats at a dose of 50 mg/kg; -16/-10; format: functional; settings: dose 15 mg/kg, in the assay text read “dose of 15 mg/kg” for “dose of 50 mg/kg”; in short: as §1
Rattus norvegicus [10] = test: Delta BP refers to oral hypotensive activity of compound which is evaluated at 4 hr and 24 hr in restrained, normotensive conscious rats at a dose of 50 mg/kg; -11/-16; format: functional; in short: as §1

Structure (SMILES): COc1cc2c(cc1OC)C(C)(CCN1CCN(c3ccccc3)CC1)OCC2 (stereo not given)
Delta blood pressure (Rattus norvegicus [1]): -17 mmHg

Structure (SMILES): COc1cc2c(cc1OC)C(CCN1CCN(c3ccccc3)CC1)OCC2 (stereo not given)
Delta blood pressure (Rattus norvegicus [2]): -13 mmHg

Structure (SMILES): COc1cc2c(cc1OC)C(CN1CCN(c3ccccc3C)CC1)OCC2 (stereo not given)
Delta blood pressure (Rattus norvegicus [3]): -24 mmHg

Ki [4]: 307 nM
Ki [5]: 4 nM
Structure (SMILES): COc1cc2c(cc1OC)C(CCN1CCN(c3ccc(F)cc3)CC1)OCCC2 (stereo not given)

Structure (SMILES): COc1cc2c(cc1OC)C(CCN1CCN(c3cccc(Cl)c3)CC1)OCC2 (stereo not given)
Delta blood pressure (Rattus norvegicus [6]): 1 mmHg

Structure (SMILES): COc1cc2c(cc1OC)C(CCN1CCN(c3ccccc3C)CC1)OC(C)(C)C2 (stereo not given)
Delta blood pressure (Rattus norvegicus [7]): -17 mmHg

Structure (SMILES): COc1cc2c(cc1OC)C(CCCN1CCN(c3ccccc3)CC1)(c1ccc(F)cc1)OCC2 (stereo not given)
Delta blood pressure (Rattus norvegicus [8]): -19 mmHg
Delta blood pressure (Rattus norvegicus [9]): -16 mmHg

Structure (SMILES): COc1cc2c(cc1OC)C(C)(CCCN1CCN(c3ccccn3)CC1)OCC2 (stereo not given)
Delta blood pressure (Rattus norvegicus [10]): -11 mmHg
